Data: PMC12475083 (Scientific Reports, 2025)
Like-named read-outs stand apart in the source and are kept apart here.

Assays:
drHDAC10 = biological target: T1, drHDAC10 (Danio rerio, UniProt F1QCV2); assay: Enzymatic in vitro HDAC10 inhibition assay; assay type: biochemical, zebrafish
T1 sequence (F1QCV2 1-675): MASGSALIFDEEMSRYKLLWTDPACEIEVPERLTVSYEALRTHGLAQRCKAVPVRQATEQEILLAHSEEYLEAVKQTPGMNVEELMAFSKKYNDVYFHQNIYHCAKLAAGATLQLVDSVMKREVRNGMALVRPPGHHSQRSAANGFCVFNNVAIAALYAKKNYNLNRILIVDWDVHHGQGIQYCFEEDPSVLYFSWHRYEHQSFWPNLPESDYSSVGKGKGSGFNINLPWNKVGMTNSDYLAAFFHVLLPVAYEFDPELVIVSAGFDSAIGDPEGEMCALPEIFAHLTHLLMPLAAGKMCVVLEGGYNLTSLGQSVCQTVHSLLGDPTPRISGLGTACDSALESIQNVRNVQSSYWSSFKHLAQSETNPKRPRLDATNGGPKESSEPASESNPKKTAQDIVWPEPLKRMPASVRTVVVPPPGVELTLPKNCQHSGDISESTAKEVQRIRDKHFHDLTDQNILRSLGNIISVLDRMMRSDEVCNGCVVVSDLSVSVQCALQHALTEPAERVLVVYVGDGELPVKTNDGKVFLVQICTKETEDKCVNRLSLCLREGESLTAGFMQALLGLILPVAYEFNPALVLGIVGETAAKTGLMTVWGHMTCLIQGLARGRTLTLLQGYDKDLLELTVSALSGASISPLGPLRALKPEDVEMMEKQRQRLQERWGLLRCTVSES
In short: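 Recombinant wild-type drHDAC10 (5 nM final) was preincubated 5 min with test compound at various concentrations in 20 mM HEPES pH 7.4 with 0.5 mg/mL BSA. The reaction was started with 50 µM Ac-spermidine-AMC and incubated 25 min at 25 °C. A stop solution containing 16 mM NDA derivatized the released primary amine. Fluorescence was read at λex 330 nm and λem 390 nm.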

hHDAC6 = biological target: T2, hHDAC6 (Homo sapiens, UniProt Q9UBN7); assay: biochemical
T2 sequence (Q9UBN7 1-1215): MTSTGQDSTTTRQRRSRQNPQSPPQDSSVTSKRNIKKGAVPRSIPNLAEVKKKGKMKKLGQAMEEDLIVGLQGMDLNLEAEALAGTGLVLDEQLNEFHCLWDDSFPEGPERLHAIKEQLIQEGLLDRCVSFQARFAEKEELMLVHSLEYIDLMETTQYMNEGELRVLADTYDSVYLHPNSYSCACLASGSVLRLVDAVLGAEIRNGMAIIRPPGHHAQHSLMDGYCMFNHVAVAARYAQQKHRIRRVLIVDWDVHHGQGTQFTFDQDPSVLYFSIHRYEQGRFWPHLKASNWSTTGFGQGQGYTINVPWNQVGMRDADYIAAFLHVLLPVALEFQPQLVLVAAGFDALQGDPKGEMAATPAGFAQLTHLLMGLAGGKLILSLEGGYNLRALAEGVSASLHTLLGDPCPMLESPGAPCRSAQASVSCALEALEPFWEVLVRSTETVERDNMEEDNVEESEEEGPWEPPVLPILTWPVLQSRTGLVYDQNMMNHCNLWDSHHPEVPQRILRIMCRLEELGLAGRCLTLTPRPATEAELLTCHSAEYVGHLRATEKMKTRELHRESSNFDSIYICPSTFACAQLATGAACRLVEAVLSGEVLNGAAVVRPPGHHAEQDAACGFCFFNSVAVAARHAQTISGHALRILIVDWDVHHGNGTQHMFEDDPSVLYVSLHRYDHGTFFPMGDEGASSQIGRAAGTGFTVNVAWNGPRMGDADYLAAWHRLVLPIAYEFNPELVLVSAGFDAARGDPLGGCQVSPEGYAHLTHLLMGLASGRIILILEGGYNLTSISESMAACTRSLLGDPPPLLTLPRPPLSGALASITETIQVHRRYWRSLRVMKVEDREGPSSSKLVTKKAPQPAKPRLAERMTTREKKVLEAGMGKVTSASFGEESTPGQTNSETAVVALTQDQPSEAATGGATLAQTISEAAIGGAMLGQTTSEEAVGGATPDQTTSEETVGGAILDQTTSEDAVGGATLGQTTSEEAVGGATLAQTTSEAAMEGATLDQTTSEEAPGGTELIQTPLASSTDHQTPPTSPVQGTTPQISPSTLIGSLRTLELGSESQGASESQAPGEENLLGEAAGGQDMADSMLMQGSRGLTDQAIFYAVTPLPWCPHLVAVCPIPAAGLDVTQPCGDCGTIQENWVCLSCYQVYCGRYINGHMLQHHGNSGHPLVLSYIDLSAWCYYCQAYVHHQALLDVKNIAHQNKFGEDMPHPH

Vero kidney cells = assay: Cytotoxicity, WST-8 cell viability, non-cancer kidney cells; assay type: cell-based; details: read-out: Kidney cells IC50 Vero
In short: (§1)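 Cells were seeded at 10,000 cells/well and grown for 24 h. Test compounds were dissolved in DMSO, diluted in medium and added at 80, 40, 20 and 10 µM. Cells were then incubated for 48 h. Viability was read with WST-8 plus 1-methoxy PMS as formazan absorbance at 450 nm. Controls were doxorubicin (positive) and 0.25% DMSO (vehicle). IC50 came from concentration-response curves, mean ± SD (n = 3).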

[1] = tested on: BT-549 (breast carcinoma); assay: Cytotoxicity, WST-8 cell viability; assay type: cell-based, human; details: read-out: Cancer cell lines IC50 BT-549
In short: as §1

hHDAC8 = biological target: T3, hHDAC8 (Homo sapiens, UniProt Q9BY41); assay: biochemical; assay type: biochemical; details: for hHDAC8 % @1 µM: inhibitor at 1 µM; for hHDAC8 % @10 µM: inhibitor at 10 µM
T3 sequence (Q9BY41 1-377): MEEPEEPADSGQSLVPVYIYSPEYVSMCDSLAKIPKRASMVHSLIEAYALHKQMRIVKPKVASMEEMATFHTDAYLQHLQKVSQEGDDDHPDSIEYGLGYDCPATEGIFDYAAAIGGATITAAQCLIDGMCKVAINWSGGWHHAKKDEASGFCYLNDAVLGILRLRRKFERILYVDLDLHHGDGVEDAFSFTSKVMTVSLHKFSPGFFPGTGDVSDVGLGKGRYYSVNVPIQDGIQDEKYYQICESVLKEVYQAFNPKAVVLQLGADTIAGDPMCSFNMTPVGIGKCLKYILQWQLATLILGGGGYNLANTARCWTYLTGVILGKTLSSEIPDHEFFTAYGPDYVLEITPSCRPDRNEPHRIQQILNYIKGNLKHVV

[2] = tested on: SK-OV-3 (ovarian carcinoma); assay: Cytotoxicity, WST-8 cell viability; assay type: cell-based, human; details: read-out: Cancer cell lines IC50 SK-OV-3
In short: as §1

KB (epidermal carcinoma) = assay: Cytotoxicity, WST-8 cell viability; assay type: cell-based, human; details: read-out: Cancer cell lines IC50 KB
In short: as §1

hHDAC1 = hHDAC1 (Homo sapiens, UniProt Q13547); assay: biochemical; assay type: biochemical; details: for hHDAC1 % @1 µM: inhibitor at 1 µM; for hHDAC1 % @10 µM: inhibitor at 10 µM
Chain of hHDAC1 (Q13547 whole entry): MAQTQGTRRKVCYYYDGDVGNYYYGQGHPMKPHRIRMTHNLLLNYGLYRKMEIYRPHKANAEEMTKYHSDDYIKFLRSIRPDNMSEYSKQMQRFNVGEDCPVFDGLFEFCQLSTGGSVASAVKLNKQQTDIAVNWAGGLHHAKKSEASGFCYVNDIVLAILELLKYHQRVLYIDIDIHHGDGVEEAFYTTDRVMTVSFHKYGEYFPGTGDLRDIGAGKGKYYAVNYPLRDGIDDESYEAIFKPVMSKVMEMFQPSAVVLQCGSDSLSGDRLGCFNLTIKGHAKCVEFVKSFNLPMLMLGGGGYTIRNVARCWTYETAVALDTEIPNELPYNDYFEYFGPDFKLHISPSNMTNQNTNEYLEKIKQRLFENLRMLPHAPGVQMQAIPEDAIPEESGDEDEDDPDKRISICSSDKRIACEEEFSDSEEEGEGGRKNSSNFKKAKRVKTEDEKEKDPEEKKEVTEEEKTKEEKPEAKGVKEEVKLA

SK-MEL (melanoma) = assay: Cytotoxicity, WST-8 cell viability; assay type: cell-based, human; details: read-out: Cancer cell lines IC50 SK-MEL
In short: as §1

LLC-PK1 kidney cells = assay: Cytotoxicity, WST-8 cell viability, non-cancer kidney cells; assay type: cell-based; details: read-out: Kidney cells IC50 LLC-PK1; 48 h incubation, mean ± SD (n = 3)
In short: as §1

[3] = Chlorocebus sabaeus, Vero, 48 h
[4] = read-out: IC50 drHDAC10 ± SD, zebrafish HDAC10, recombinant wild type
[5] = read-out: hHDAC6 IC50, recombinant human HDAC6
[6] = 48 h incubation, mean ± SD (n = 3)

Row | Compound | IC50 (drHDAC10) | IC50 (hHDAC6) | IC50 (hHDAC8) | hHDAC1 % @1 µM (hHDAC1) | hHDAC1 % @10 µM (hHDAC1) | hHDAC8 % @1 µM (hHDAC8) | hHDAC8 % @10 µM (hHDAC8) | IC50 (Vero kidney cells; [3]) | IC50 ([1]; Homo sapiens, BT-549, 48 h) | IC50 ([2]; Homo sapiens, SK-OV-3, 48 h) | IC50 (KB (epidermal carcinoma); Homo sapiens, 48 h) | IC50 (SK-MEL (melanoma); Homo sapiens, 48 h) | other results
1 | O=C(NO)c1ccc(CNCc2c[nH]c3ccccc23)cc1 [Compound 2a, 4-((((1H-indol-3-yl)methyl)amino)methyl)-N-hydroxybenzamide] | 0.00041 ± 2e-05 µM | 0.037 ± 0.002 µM | 0.35 ± 0.02 µM |  |  |  |  | 62.6 ± 2.39 µM | > 80 µM | 61 ± 14.4 µM | 72.8 ± 2.4 µM | > 80 µM | selectivity of HDAC10 over HDAC6 (drHDAC10; ratio of HDAC6 to HDAC10 IC50): approximately 90 fold; IC50 (hHDAC1): 4.5 ± 0.2 µM
2 | O=C(NO)c1ccc(N2CCN(Cc3c[nH]c4ccccc34)CC2)cc1 [Compound 2b, 4-(4-((1H-indol-3-yl)methyl)piperazin-1-yl)-N-hydroxybenzamide] | 0.002 ± 0.0001 µM | 0.073 ± 0.003 µM | 0.074 ± 0.006 µM | 48.4% | 90.6% |  |  | 5.99 ± 0.4 µM | 16.8 ± 3.63 µM | 11.4 ± 4.04 µM | 12.1 ± 1.41 µM | 26 ± 3.62 µM | 
3 | Cc1ccc(S(=O)(=O)n2cc(CNCc3ccc(C(=O)NO)cc3)c3ccccc32)cc1 [Compound 2c, N-hydroxy-4-((((1-tosyl-1H-indol-3-yl)methyl)amino)methyl) benzamide] |  |  |  | 22.2% | 72.8% | 65.1% | 97.3% |  |  |  |  |  | IC50 (drHDAC10; [4]): 0.0045 ± 0.0003 µM; reduction in HDAC10 inhibitory activity compared to compound 2a (drHDAC10; tosyl analogue vs compound 2a): ~10 fold; IC50 (hHDAC6; [5]): 0.051 ± 0.005 µM; IC50 (Vero kidney cells; [6]): 21.4 ± 1.27 µM; IC50 [1, 6]: 16.5 ± 0.32 µM; IC50 [2, 6]: 21.4 ± 1.89 µM; IC50 (KB (epidermal carcinoma); [6]): 20.2 ± 0.32 µM; IC50 (SK-MEL (melanoma); [6]): 15.1 ± 0.94 µM; IC50 (LLC-PK1 kidney cells): 16.6 ± 3.93 µM
4 | Cc1ccc(S(=O)(=O)n2cc(CNc3ccc(C(=O)NO)cc3)c3ccccc32)cc1 [Compound 2d, N-hydroxy-4-(((1-tosyl-1H-indol-3-yl)methyl)amino)benzamide] | 0.29 ± 0.06 µM | 0.053 ± 0.005 µM |  | 1.3% | 38.9% | 49.2% | 98.9% | 50.5 ± 9.74 µM | 11.4 ± 0.16 µM | 12.6 ± 0.98 µM | 13.3 ± 0.33 µM | 8.38 ± 2.11 µM | 
5 | Cc1ccc(S(=O)(=O)n2cc(CN3CCN(c4ccc(C(=O)NO)cc4)CC3)c3ccccc32)cc1 [Compound 2e, N-hydroxy-4-(4-((1-tosyl-1H-indol-3-yl)methyl)piperazin-1-yl)benzamide] | 0.075 ± 0.012 µM |  |  | 7.3% | 67.2% | 26.9% | 87.9% | 13.2 ± 1.82 µM | 9.71 ± 0.28 µM | 8.62 ± 0.42 µM | 10 ± 0.7 µM | 8.82 ± 0.7 µM | decrease in HDAC10 activity compared to unsubstituted counterpart compound 2b (drHDAC10; tosyl analogue vs compound 2b): ~38 fold; hHDAC6 % @1 µM (hHDAC6; inhibitor at 1 µM): 35.3%; hHDAC6 % @10 µM (hHDAC6; inhibitor at 10 µM): 95%
6 | COc1cccc2c1C(=O)c1c(O)c3c(c(O)c1C2=O)C[C@@](O)(C(=O)CO)C[C@@H]3O[C@H]1C[C@H](N)[C@H](O)[C@H](C)O1 [Doxorubicin, reference compound] |  |  |  |  |  |  |  | > 11 µM | 3.44 µM | 2.01 µM | 2.3 µM | 2.52 µM | 

Second part, led by results:

Row | IC50 (drHDAC10) | IC50 (hHDAC6) | IC50 (hHDAC8) | hHDAC1 % @1 µM (hHDAC1) | hHDAC1 % @10 µM (hHDAC1) | hHDAC8 % @1 µM (hHDAC8) | hHDAC8 % @10 µM (hHDAC8) | Compound | IC50 (Vero kidney cells; [3]) | IC50 ([1]; Homo sapiens, BT-549, 48 h) | IC50 ([2]; Homo sapiens, SK-OV-3, 48 h) | IC50 (KB (epidermal carcinoma); Homo sapiens, 48 h) | IC50 (SK-MEL (melanoma); Homo sapiens, 48 h) | other results
7 | 0.11 ± 0.01 µM | 0.0025 ± 0.0003 µM | 0.21 ± 0.01 µM |  |  |  |  | O=C(NO)c1ccc(NCc2cnc3ccccc3c2)cc1 [Compound 2f, N-hydroxy-4-((quinolin-3-ylmethyl)amino)benzamide] | 3.92 ± 0.24 µM | 14.8 ± 2.65 µM | 10.9 ± 2.89 µM | 9.72 ± 0.73 µM | 15.2 ± 1.21 µM | 
8 |  |  |  | 32.1% | 79.4% |  |  | O=C(NO)c1ccc(N2CCN(Cc3cnc4ccccc4c3)CC2)cc1 [Compound 2g, N-hydroxy-4-{4-[(quinolin-3-yl)methyl]piperazin-1-yl}benzamide] | 51 ± 1.95 µM | > 69 µM | > 69 µM | > 69 µM | > 69 µM | IC50 (drHDAC10; [4]): 0.011 ± 0.001 µM; IC50 (hHDAC6; [5]): 0.13 ± 0.01 µM; IC50 (hHDAC8; read-out: hHDAC8 IC50, recombinant human HDAC8): 0.3 ± 0.02 µM
9 | 0.05 ± 0.003 µM |  |  | 7.6% | 29.9% | 46.4% | 84% | CN1CCc2c(c3ccccc3n2Cc2ccc(C(=O)NO)cc2)C1 [Tubastatin A, reference compound] |  |  |  |  |  | 
